PMC6923801 (Journal of medicinal chemistry, 2019)
pEC50: −log10 of the molar value.

How the values were obtained:
Assay type in all cases: cell-based
[1] = biological target: GPR65 (Homo sapiens, UniProt Q8IYL9); assay: GloSensor cAMP assay at GPR65; conditions: proton concentration-response with increasing modulator
Method in brief: (§1)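 HEK293T cells were transiently transfected with receptor and GloSensor cAMP plasmids, overnight (16–20 h). Cells were plated on poly-L-Lys in DMEM + 1% dFBS for 6–24 h, then loaded with 3.5 mM luciferin (HBSS, 20 mM TAPS, pH 8.40) for 1 h at 37 °C. Drug was applied in Ca/Mg-free HBSS pH buffers (MES 5.60–6.70, HEPES 6.80–8.20, TAPS 8.30–8.60) with 10 μM Ro 20-1724. Luminescence was read at 20–30 min.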

[2] = tested on: human GPCRome (318 GPCRs); assay: PRESTO-Tango GPCRome off-target agonist screen; conditions: 1 μM
Method in brief: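 HTLA cells were plated in DMEM + 2% dFBS overnight, then transfected overnight with receptor Tango constructs (15 ng/well) by in-plate PEI. Test compound was added without medium change and left overnight. Bright-Glo luminescence was read after 20 min at room temperature and expressed as fold of basal, using quadruplicate basal and sample wells. Controls were D2 with 100 nM quinpirole and untransfected cells.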

[3] = biological target: A2A receptors (Homo sapiens, UniProt P29274); assay: Functional assay at A2A receptors
A2A receptors, sequence (P29274 whole entry): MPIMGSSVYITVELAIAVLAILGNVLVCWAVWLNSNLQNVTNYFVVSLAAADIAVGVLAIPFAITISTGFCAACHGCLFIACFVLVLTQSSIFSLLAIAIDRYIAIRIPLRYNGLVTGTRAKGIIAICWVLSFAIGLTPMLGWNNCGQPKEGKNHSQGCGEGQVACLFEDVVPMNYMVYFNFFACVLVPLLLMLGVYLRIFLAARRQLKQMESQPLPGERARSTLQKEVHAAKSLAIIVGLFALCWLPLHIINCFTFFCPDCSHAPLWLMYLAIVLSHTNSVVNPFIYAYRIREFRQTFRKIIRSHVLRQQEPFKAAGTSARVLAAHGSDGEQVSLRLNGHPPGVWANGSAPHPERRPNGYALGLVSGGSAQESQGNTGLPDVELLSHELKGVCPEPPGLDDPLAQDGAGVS

[4] = biological target: human GPR68 (Homo sapiens, UniProt Q15743); assay: GloSensor cAMP assay, proton-mediated Gs-cAMP production at human GPR68; conditions: for Δ: difference of Log(αβ/KB) from that of 1; for Log (α): affinity cooperativity; for Log (α) / Log (β): human GPR68, HEK293T, Gs-cAMP; for Log (α) / −Log (KB) / Log (αβ/KB) / Log (β): mean ± SEM; for −Log (KB): allosteric binding affinity from functional assay; for Log (αβ/KB): allosteric index; for Log (β): efficacy cooperativity
human GPR68, sequence (Q15743 whole entry): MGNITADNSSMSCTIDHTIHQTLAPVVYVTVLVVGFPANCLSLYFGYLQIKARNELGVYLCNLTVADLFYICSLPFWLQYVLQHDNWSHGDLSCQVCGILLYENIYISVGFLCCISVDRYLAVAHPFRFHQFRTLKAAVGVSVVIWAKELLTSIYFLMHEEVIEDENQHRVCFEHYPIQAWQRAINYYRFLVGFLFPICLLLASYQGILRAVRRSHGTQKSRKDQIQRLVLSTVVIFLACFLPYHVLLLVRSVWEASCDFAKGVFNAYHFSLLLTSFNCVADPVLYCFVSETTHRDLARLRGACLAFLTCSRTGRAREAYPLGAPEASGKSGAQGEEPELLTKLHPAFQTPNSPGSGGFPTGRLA
Method in brief: as §1

[5] = biological target: mouse GPR68 (Mus musculus, UniProt Q8BFQ3); assay: GloSensor cAMP assay at mouse GPR68
mouse GPR68, sequence (Q8BFQ3 whole entry): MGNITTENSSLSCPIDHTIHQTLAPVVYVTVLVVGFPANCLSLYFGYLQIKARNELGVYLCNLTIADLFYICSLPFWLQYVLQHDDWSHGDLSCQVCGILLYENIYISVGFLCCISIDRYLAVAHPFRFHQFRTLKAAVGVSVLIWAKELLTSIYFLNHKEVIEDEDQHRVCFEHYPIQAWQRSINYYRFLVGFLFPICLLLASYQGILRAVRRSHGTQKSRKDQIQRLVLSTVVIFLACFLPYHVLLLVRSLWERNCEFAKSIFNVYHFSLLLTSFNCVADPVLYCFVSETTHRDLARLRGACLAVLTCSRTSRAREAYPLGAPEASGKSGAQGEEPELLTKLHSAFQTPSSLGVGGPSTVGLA
Method in brief: as §1

[6] = biological target: GPR4 (Homo sapiens, UniProt P46093); assay: GloSensor cAMP assay at GPR4; conditions: proton concentration-response with increasing modulator
GPR4, sequence (P46093 whole entry): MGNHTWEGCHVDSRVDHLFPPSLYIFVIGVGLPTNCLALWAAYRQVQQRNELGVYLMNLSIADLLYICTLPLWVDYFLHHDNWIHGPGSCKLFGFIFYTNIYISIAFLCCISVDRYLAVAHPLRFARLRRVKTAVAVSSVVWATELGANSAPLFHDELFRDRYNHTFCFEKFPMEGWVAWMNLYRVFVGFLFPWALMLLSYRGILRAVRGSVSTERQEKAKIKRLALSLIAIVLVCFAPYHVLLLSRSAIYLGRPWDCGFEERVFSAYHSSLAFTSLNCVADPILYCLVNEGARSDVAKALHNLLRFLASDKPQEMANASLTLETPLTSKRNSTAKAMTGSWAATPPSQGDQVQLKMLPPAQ
Method in brief: as §1

GPR65, sequence (Q8IYL9 whole entry): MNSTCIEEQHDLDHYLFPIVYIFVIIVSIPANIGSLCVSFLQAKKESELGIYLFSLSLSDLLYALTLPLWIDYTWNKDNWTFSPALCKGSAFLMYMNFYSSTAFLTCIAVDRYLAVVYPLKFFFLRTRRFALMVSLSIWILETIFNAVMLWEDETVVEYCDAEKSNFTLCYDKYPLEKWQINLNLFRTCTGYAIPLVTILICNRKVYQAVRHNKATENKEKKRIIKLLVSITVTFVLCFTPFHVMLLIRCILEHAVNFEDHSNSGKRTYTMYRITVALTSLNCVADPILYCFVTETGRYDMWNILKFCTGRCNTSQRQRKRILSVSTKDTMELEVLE

Row | SMILES | Kb [4] [µM] | Δ ([4]; human GPR68) | other results
1 | Nc1nc(NCc2ccc(Cl)cc2)nc(-c2ccccc2CO)n1 [Compound 46, (2-(4-Amino-6-((4-chlorobenzyl)amino)-1,3,5-triazin-2-yl)-phenyl)methanol] | 6.03 | 0.80 | PAM activity at GPR65 [1]: no effect or weak activity only at high concentrations; off-target agonist activity at human GPCRome [2]: no agonist activity; pEC50 [3]: 5.77; agonist activity at A2A receptors [3]: no agonist activity; fold increased allosteric activity (log(αβ/KB)) compared to 1 ([4]; human GPR68): 6 fold; Kb [5]: 50.1 µM; Δ ([5]; difference of Log(αβ/KB) at mouse GPR68 from the corresponding values at human GPR68): −0.43; PAM activity at GPR4 [6]: no effect or weak activity only at high concentrations
2 | Nc1nc(NCc2ccccc2)nc(-c2cccc(CO)c2)n1 [Compound 20] |  | Inactive | PAM activity at GPR65 [1]: do not show PAM activity; Log (α) [4]: Inactive; −Log (KB) ([4]; human GPR68): Inactive; Log (αβ/KB) ([4]; human GPR68): Inactive; Log (β) [4]: Inactive; PAM activity at GPR68 ([4]; inactive analogues): do not show PAM activity; PAM activity at GPR4 [6]: do not show PAM activity
3 | Nc1nc(NCCCCc2ccc(Oc3ccccc3)cc2)nc(-c2ccccc2CO)n1 [Compound 66, (2-(4-Amino-6-((4-(4-phenoxyphenyl)butyl)amino)-1,3,5-triazin-2-yl)phenyl)methanol] | 15.5 | 0.62 | 
4 | Nc1nc(NCc2ccccc2F)nc(-c2c(F)cccc2CO)n1 [Compound 67, (2-(4-Amino-6-((2-fluorobenzyl)amino)-1,3,5-triazin-2-yl)-3-fluorophenyl)methanol] | 60.3 |  | 
5 | Cc1ccc(CNc2nc(N)nc(-c3ccccc3CO)n2)cc1 [Compound 52, (2-(4-Amino-6-((4-methylbenzyl)amino)-1,3,5-triazin-2-yl)-phenyl)methanol] | 41.7 | 0.29 | 
6 | CCOc1ccc(-c2nc(N)nc(NCc3ccccc3)n2)c(CO)c1 [Compound 37, (2-(4-Amino-6-(benzylamino)-1,3,5-triazin-2-yl)-5-ethoxyphenyl)methanol] | 42.7 | 0.03 | 
7 | Nc1nc(NCc2ccccc2)nc(-c2cccc(F)c2CO)n1 [Compound 22, (2-(4-Amino-6-(benzylamino)-1,3,5-triazin-2-yl)-6-fluorophenyl)-methanol] | 97.7 | −0.45 | 
8 | Nc1nc(NCCCc2ccccc2)nc(-c2c(F)cccc2CO)n1 [Compound 73, (2-(4-Amino-6-((3-phenylpropyl)amino)-1,3,5-triazin-2-yl)-3-fluorophenyl)methanol] | 33.9 | 0.36 | 
9 | Nc1nc(Nc2ccccc2)nc(-c2ccccc2CO)n1 [Compound 60, (2-(4-Amino-6-(phenylamino)-1,3,5-triazin-2-yl)phenyl)-methanol] | 120 | −0.27 | 
10 | COc1ccc(CNc2nc(N)nc(-c3ccccc3CO)n2)cc1 [Compound 55] | 457 | −0.70 | 
11 | Cc1cccc(CNc2nc(N)nc(-c3ccccc3CO)n2)c1 [Compound 51, (2-(4-Amino-6-((3-methylbenzyl)amino)-1,3,5-triazin-2-yl)-phenyl)methanol] | 39.8 | 0.26 | 
12 | COc1ccc(CO)c(-c2nc(N)nc(NCc3ccccc3)n2)c1 [Compound 31, (2-(4-Amino-6-(benzylamino)-1,3,5-triazin-2-yl)-4-methoxyphenyl)methanol] | 102 | −0.54 | 
13 | Nc1nc(NCc2ccccc2C(F)(F)F)nc(-c2ccccc2CO)n1 [Compound 47, (2-(4-Amino-6-((2-(trifluoromethyl)benzyl)amino)-1,3,5-triazin-2-yl)phenyl)methanol] | 8.91 | 0.65 | 
14 | Nc1nc(NCc2ccc(C(F)(F)F)cc2)nc(-c2ccccc2CO)n1 [Compound 49, (2-(4-Amino-6-((4-(trifluoromethyl)benzyl)amino)-1,3,5-triazin-2-yl)phenyl)methanol] | 9.33 | 0.79 | 
15 | Nc1nc(NCCCc2ccc(Oc3ccccc3)cc2)nc(-c2c(F)cccc2CO)n1 [Compound 76, (2-(4-Amino-6-((3-(4-phenoxyphenyl)propyl)amino)-1,3,5-triazin-2-yl)-3-fluorophenyl)methanol] | 11.5 | 0.81 | 
16 | CNc1nc(NCc2ccccc2)nc(-c2ccccc2CO)n1 [Compound 5] | 30.9 | 0.05 | 

Row | SMILES | Kb [4] [µM] | Δ ([4]; human GPR68) | other results
17 | Nc1nc(NCc2ccc(F)cc2)nc(-c2c(F)cccc2CO)n1 [Compound 68, (2-(4-Amino-6-((4-fluorobenzyl)amino)-1,3,5-triazin-2-yl)-3-fluorophenyl)methanol] | 35.5 | 0.24 | 
18 | Nc1nc(NCc2ccccc2)nc(-c2ccc(F)cc2CO)n1 [Compound 23, (2-(4-Amino-6-(benzylamino)-1,3,5-triazin-2-yl)-5-fluorophenyl)-methanol] | 26.3 | 0.15 | 
19 | COc1cccc(CO)c1-c1nc(N)nc(NCc2ccccc2)n1 [Compound 32, (2-(4-Amino-6-(benzylamino)-1,3,5-triazin-2-yl)-3-methoxyphenyl)methanol] |  | Weak PAM | Log (α) [4]: Weak PAM; −Log (KB) ([4]; human GPR68): Weak PAM; Log (αβ/KB) ([4]; human GPR68): Weak PAM; Log (β) [4]: Weak PAM
20 | Nc1cc(-c2ccccc2CO)nc(NCc2ccccc2)n1 [Compound 10, (2-(6-Amino-2-(benzylamino)pyrimidin-4-yl)phenyl)methanol] |  | Weak PAM | Log (α) [4]: Weak PAM; −Log (KB) ([4]; human GPR68): Weak PAM; Log (αβ/KB) ([4]; human GPR68): Weak PAM; Log (β) [4]: Weak PAM
21 | Nc1nc(NCCCCc2ccccc2)nc(-c2c(F)cccc2CO)n1 [Compound 74, (2-(4-Amino-6-((4-phenylbutyl)amino)-1,3,5-triazin-2-yl)-3-fluorophenyl)methanol] | 91.2 | 0.03 | 
22 | COc1ccc(-c2nc(N)nc(NCc3ccccc3)n2)c(CO)c1 [Compound 30] | 75.9 | −0.34 | 
23 | COc1ccccc1CNc1nc(N)nc(-c2ccccc2CO)n1 [Compound 53, (2-(4-Amino-6-((2-methoxybenzyl)amino)-1,3,5-triazin-2-yl)-phenyl)methanol] | 102 | −0.28 | 
24 | Nc1nc(NCCc2ccc(Oc3ccccc3)cc2)nc(-c2cc(Cl)ccc2CO)n1 [Compound 81, (2-(4-Amino-6-((4-phenoxyphenethyl)amino)-1,3,5-triazin-2-yl)-4-chlorophenyl)methanol] | 25.7 | 0.56 | 
25 | Nc1nc(NCc2cccc(F)c2)nc(-c2ccccc2CO)n1 [Compound 42, (2-(4-Amino-6-((3-fluorobenzyl)amino)-1,3,5-triazin-2-yl)-phenyl)methanol] | 30.2 | 0.24 | 
26 | Nc1nc(NCCCCc2ccccc2)nc(-c2ccccc2CO)n1 [Compound 63] | 3.02 | 1.04 | Kb [5]: 12.3 µM
27 | Nc1nc(NCc2ccc(Oc3ccccc3)cc2)nc(-c2cc(Cl)ccc2CO)n1 [Compound 80, (2-(4-Amino-6-((4-phenoxybenzyl)amino)-1,3,5-triazin-2-yl)-4-chlorophenyl)methanol] | 20 | 0.47 | 
28 | Cc1ccccc1-c1nc(N)nc(NCc2ccccc2)n1 [Compound 14, N^2-Benzyl-6-(o-tolyl)-1,3,5-triazine-2,4-diamine] |  | Weak PAM | Log (α) [4]: Weak PAM; −Log (KB) ([4]; human GPR68): Weak PAM; Log (αβ/KB) ([4]; human GPR68): Weak PAM; Log (β) [4]: Weak PAM
29 | CC(O)c1ccccc1-c1nc(N)nc(NCc2ccccc2)n1 (stereo not shown) [Compound 16, 1-(2-(4-Amino-6-(benzylamino)-1,3,5-triazin-2-yl)phenyl)ethan-1-ol] |  | Weak PAM | Log (α) [4]: Weak PAM; −Log (KB) ([4]; human GPR68): Weak PAM; Log (αβ/KB) ([4]; human GPR68): Weak PAM; Log (β) [4]: Weak PAM
30 | COc1ccccc1CNc1nc(N)nc(-c2c(F)cccc2CO)n1 [Compound 70, (2-(4-Amino-6-((2-methoxybenzyl)amino)-1,3,5-triazin-2-yl)-3-fluorophenyl)methanol] | 77.6 | −0.19 | 
31 | Nc1nc(NCc2ccccc2)nc(-c2ccc(Cl)cc2CO)n1 [Compound 26, (2-(4-Amino-6-(benzylamino)-1,3,5-triazin-2-yl)-5-chlorophenyl)methanol] | 17.4 | 0.56 | 
